As usually defined, the inhibition is how much of the control response was suppressed. Read a high inhibition as a strong effect. As usually defined, the pIC50 is the IC50 on a negative log10 scale, so that one unit is a factor of ten. Lower therefore signals a large IC50.

Holding throughout (assay type): cell-based
Experiment [1] addresses T1, Nuclear receptor ROR-beta (Homo sapiens) (UniProt Q92753).
T1 sequence (whole entry): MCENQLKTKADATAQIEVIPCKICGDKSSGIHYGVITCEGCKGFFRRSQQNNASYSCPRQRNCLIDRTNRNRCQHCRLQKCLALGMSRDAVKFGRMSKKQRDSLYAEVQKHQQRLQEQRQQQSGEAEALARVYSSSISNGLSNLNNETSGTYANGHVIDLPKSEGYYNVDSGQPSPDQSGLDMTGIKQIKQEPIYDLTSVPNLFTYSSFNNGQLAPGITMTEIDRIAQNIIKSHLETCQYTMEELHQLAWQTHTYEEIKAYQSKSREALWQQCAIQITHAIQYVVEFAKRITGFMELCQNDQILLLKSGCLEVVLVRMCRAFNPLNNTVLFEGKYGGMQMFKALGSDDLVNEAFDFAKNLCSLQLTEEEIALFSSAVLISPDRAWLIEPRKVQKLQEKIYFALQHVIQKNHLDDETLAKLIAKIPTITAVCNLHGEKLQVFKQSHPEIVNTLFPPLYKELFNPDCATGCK
Nature of the experiment: Inverse agonist activity at human ROR-beta1 transfected in HEK293 cells at 10 uM after 16 hrs by luciferase reporter gene assay relative to control. Summed up:
(§1)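 HEK293 cells grown in DMEM with 5% FBS plus penicillin/streptomycin, 37 °C, 5% CO2, seeded at 20% confluence 24 h before transfection. Calcium phosphate cotransfection per well: 150 ng receptor expression plasmid, 500 ng luciferase reporter, 10 ng β-galactosidase vector. After 8 h, compound at 10 µM or DMSO for 16 h. Luciferase normalized to β-galactosidase, inhibition expressed as percent of control, transfections in triplicate.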
A general note: Reporter assays use an easily measured gene product as a stand-in for the process of interest.

Experiment [2] deals with T2, Nuclear receptor ROR-gamma (Homo sapiens) (UniProt P51449).
T2 sequence (whole entry): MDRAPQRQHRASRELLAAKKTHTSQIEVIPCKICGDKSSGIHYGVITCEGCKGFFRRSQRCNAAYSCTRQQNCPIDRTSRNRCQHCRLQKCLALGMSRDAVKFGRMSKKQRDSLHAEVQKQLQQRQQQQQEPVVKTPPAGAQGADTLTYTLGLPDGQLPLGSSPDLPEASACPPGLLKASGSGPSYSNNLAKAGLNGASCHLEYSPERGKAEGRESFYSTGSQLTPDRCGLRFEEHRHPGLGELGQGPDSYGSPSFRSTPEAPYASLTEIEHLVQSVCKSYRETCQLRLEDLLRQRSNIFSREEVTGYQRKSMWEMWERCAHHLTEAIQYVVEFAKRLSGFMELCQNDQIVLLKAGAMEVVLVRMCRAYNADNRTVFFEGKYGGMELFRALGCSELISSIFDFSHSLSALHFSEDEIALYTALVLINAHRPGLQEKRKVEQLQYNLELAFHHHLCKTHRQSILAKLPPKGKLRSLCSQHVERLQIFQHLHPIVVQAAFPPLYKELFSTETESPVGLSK
Nature of the experiment: Inverse agonist activity at human ROR-gamma1 transfected in HEK293 cells at 10 uM after 16 hrs by luciferase reporter gene assay relative to control. In outline:
as §1

Experiment [3] addresses T3, Nuclear receptor ROR-gamma (Homo sapiens, UniProt P51449).
T3 sequence (P51449 whole entry): T2 sequence (whole entry)
Description: Inverse agonist activity at human ROR-gamma1 transfected in HEK293 cells after 16 hrs by luciferase reporter gene assay.

The target of experiment [4] is T4, Nuclear receptor ROR-alpha (Homo sapiens, UniProt P35398).
T4 sequence (P35398 whole entry): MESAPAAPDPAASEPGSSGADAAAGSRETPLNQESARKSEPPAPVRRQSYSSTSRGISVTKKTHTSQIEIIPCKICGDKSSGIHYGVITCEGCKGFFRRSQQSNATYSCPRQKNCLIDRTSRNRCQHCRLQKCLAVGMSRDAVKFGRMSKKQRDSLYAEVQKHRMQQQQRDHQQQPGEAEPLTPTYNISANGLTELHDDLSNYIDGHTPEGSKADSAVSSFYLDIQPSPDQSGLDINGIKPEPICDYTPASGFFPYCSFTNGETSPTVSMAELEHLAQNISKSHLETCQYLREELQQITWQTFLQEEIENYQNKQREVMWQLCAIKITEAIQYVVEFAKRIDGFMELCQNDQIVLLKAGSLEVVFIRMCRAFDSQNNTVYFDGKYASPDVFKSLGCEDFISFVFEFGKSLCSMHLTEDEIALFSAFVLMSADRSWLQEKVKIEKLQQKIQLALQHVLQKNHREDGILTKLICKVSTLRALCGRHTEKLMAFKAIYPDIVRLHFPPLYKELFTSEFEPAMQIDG
Nature of the experiment: Inverse agonist activity at human ROR-alpha1 transfected in HEK293 cells after 16 hrs by luciferase reporter gene assay.

Experiment [5] concerns the target T5, Nuclear receptor ROR-beta (Homo sapiens, UniProt Q92753).
T5 sequence (Q92753 whole entry): T1 sequence (whole entry)
Nature of the experiment: Inverse agonist activity at human ROR-beta1 transfected in HEK293 cells after 16 hrs by luciferase reporter gene assay.

pIC50: −log10 of the molar value.

`CCCC[Si]1(CCCC)c2ccccc2-c2cc(CC)ccc21`: the inhibition in experiment [1] is less than 5%; in experiment [2] it was 18%.
`C[Si]1(C)c2ccccc2-c2cc(C(O)(C(F)(F)F)C(F)(F)F)ccc21`: in experiment [1], the inhibition amounted to 40%.
As to `CCCC[Si]1(CCCC)c2ccccc2-c2cc(C(C)=O)ccc21`, the inhibition in experiment [1] and in experiment [2] was less than 5% in each case.
Take `CCCC[Si]1(CCCC)c2ccccc2-c2cc(C(C)O)ccc21` (stereo unspecified): the inhibition in experiment [1] and in experiment [2] was less than 5% in each case.
As for `CC[Si]1(CC)c2ccccc2-c2cc(C(O)(C(F)(F)F)C(F)(F)F)ccc21`, the inhibition in experiment [1] amounted to 28%. In addition, the pIC50 in experiment [3] was 5.38.
For `CCCC[Si]1(CCCC)c2ccccc2-c2ccccc21`, the inhibition is less than 5% in experiment [1] and 13% in experiment [2].
Consider `CCCCn1c(=O)c2ccccc2c2cc(C(O)(C(F)(F)F)C(F)(F)F)ccc21`, for which the negative-log IC50 (pIC50) in experiment [4] is 5.14; in experiment [5], 5.24; in experiment [3] it was 5.33.
`CCCCn1c(=O)c2ccccc2c2cc(CC)ccc21`: the results for the inhibition in experiment [1] and in experiment [2] were 29% and 37%, respectively.

Values taken from ChEMBL document CHEMBL3585299, “Design and synthesis of novel ROR inverse agonists with a dibenzosilole scaffold as a hydrophobic core structure” (Bioorg Med Chem, 2015).
